Here are results for 6 molecules from ChEMBL document CHEMBL4270658, “Synthesis, in vitro and in vivo biological evaluation, COX-1/2 inhibition and molecular docking study of indole-N-acylhydrazone derivatives” (Bioorg Med Chem, 2018).

Usually inhibition stands for the drop in the measured response relative to a control, in per cent. For orientation: CC50 means the concentration that lowers cell viability or growth by half. A high value points to lower toxicity to the cells. By inhibition in vivo is commonly meant the relative decrease from the control value, in per cent. A word on the IC50: it is the point on the concentration scale where inhibition reaches its midpoint.

Series [1] deals with Splenocyte. As to the kind of experiment: Immunomodulatory activity in BALB/c mouse splenocytes assessed as inhibition of concanavalin A-induced lymphocyte proliferation by measuring [methyl-3H]-thymidine uptake at 50 uM after 48 hrs. The series is classed as functional. The method, boiled down:
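BALB/c splenocytes (5×10⁶ cells/well) in DMEM, triplicate, with concanavalin A (2 μg mL⁻¹) ± compound 48 h at 37 °C, 5% CO₂, then 1 μCi [methyl-³H]thymidine for 12 h; inhibition from thymidine uptake relative to control; dexamethasone positive control.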

Series [2] can be described thus: Cytotoxicity against mouse J774 macrophages after 72 hrs by Alamar Blue assay. The series is classed as cell-based.
Series [3] has as its system Splenocyte. As to the kind of experiment: Antiinflammatory activity in BALB/c mouse splenocytes assessed as increase of IL-10 level at 11 uM after 24 to 48 hrs by cytometric bead array method. The series is classed as functional, cell-based. The method, boiled down: (§1)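 Splenocytes from female BALB/c mice (6–8 weeks) isolated on Ficoll-Paque (1.076 g/mL), viability >98% by trypan blue; cultured with 11 μM compound for 24 and 48 h. Supernatant cytokines measured by cytometric bead array on flow cytometer; two independent experiments in triplicate.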

In series [4] the test system is Splenocyte. Briefly: Antiinflammatory activity in BALB/c mouse splenocytes assessed as inhibition of IL-2 level at 11 uM after 24 to 48 hrs by cytometric bead array method. The series is classed as functional, cell-based. The procedure, abridged:
as §1

The test system of series [5] is Splenocyte. As to the kind of experiment: Antiinflammatory activity in BALB/c mouse splenocytes assessed as inhibition of TNFalpha level at 11 uM after 24 to 48 hrs by cytometric bead array method. The series is classed as functional, cell-based. The method, boiled down:
as §1

Series [6] has as its system Splenocyte. As to the kind of experiment: Antiinflammatory activity in BALB/c mouse splenocytes assessed as decrease of IL-6 level at 11 uM after 24 hrs by cytometric bead array method. Type of series: functional, cell-based. The method, boiled down: as §1
In series [7] the test system is Splenocyte. Briefly: Antiinflammatory activity in BALB/c mouse splenocytes assessed as increase of IL-4 level at 11 uM after 24 to 48 hrs by cytometric bead array method. The series is classed as functional, cell-based. The method, boiled down:
as §1

In series [8] the test system is Splenocyte. Briefly: Antiinflammatory activity in BALB/c mouse splenocytes assessed as inhibition of IFNgamma level at 11 uM after 24 to 48 hrs by cytometric bead array method. Type of series: functional, cell-based. The procedure, abridged: as §1
The subject of series [9] is Splenocyte. As to the kind of experiment: Antiinflammatory activity in BALB/c mouse splenocytes assessed as inhibition of IFNgamma-induced nitric oxide production at 11 uM after 24 to 48 hrs by Griess method. Type of series: functional, cell-based. (In general: Griess reagent forms a coloured azo dye with nitrite.)
Series [10] relates to Mus musculus. As to the kind of experiment: Acute toxicity in Swiss mouse assessed as occurence of irritability at 2000 mg/kg, po after 1 hr. Type of series: organism-based. To be noted: in vivo. The procedure, abridged:
(§2)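 Fixed-dose stepwise procedure following OECD acute oral toxicity guidelines; groups of 3 Swiss Mus musculus mice (20–35 g) dosed orally at 2000 mg kg⁻¹ and observed for clinical signs of pain, suffering and impending death. Test run in duplicate. Animals kept at 22 ± 3 °C, 12 h light/dark, free food and water.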

In series [11] the test system is Mus musculus. Briefly: Acute toxicity in Swiss mouse assessed as occurence of ptosis at 2000 mg/kg, po after 1 hr. The following applies: in vivo. The series is classed as organism-based. The method, boiled down: as §2
For series [12], the system named is Mus musculus. As to the kind of experiment: Acute toxicity in Swiss mouse assessed as effect on blood cell levels at 2000 mg/kg, po (reference value: 13.0 +/- 0.9 10^6/mm3). Type of series: organism-based. To be noted: in vivo.
Series [13] deals with Mus musculus. As to the kind of experiment: Acute toxicity in Swiss mouse assessed as effect on hemoglobin levels at 2000 mg/kg, po (reference value: 14.5 +/- 0.6 g/dl). The series is classed as organism-based. To be noted: in vivo.
For series [14], the system named is Mus musculus. As to the kind of experiment: Acute toxicity in Swiss mouse assessed as effect on hematocrit levels at 2000 mg/kg, po (reference value: 74.7 +/- 6.05%). To be noted: in vivo. Type of series: organism-based.
Series [15] deals with Mus musculus. Briefly: Acute toxicity in Swiss mouse assessed as effect on mean corpuscular volume at 2000 mg/kg, po (reference value: 57.3 +/- 3.01 […]). Type of series: organism-based. The following applies: in vivo.
Series [16] deals with Mus musculus. As to the kind of experiment: Acute toxicity in Swiss mouse assessed as effect on mean corpuscular hemoglobin level at 2000 mg/kg, po (reference value: 11.16 +/- 0.53 pg). Type of series: organism-based. To be noted: in vivo.
Series [17] has as its system Mus musculus. As to the kind of experiment: Acute toxicity in Swiss mouse assessed as effect on mean corpuscular hemoglobin concentration level at 2000 mg/kg, po (reference value: 19.5 +/- 0.94%). The following applies: in vivo. The series is classed as organism-based.
The subject of series [18] is Mus musculus. As to the kind of experiment: Acute toxicity in Swiss mouse assessed as effect on leukocyte level at 2000 mg/kg, po (reference value: 10.8 +/- 6.25 10^3/mm3). The following applies: in vivo. The series is classed as organism-based.
Series [19] relates to Mus musculus. Briefly: Acute toxicity in Swiss mouse assessed as mortality at 2000 mg/kg, po. The series is classed as organism-based. To be noted: in vivo. The procedure, abridged:
as §2

The subject of series [20] is Mus musculus. Briefly: Antiinflammatory activity in carrageenan-induced Swiss mouse assessed as inhibition of paw edema at 60 mg/kg, po pretreated for 1 hr followed by carrageenan challenge measured after 6 hrs by plethysmometric method. The series is classed as functional.
Series [21] deals with Mus musculus. As to the kind of experiment: Antiinflammatory activity in carrageenan-induced Swiss mouse assessed as inhibition of paw edema at 15 mg/kg, po pretreated for 1 hr followed by carrageenan challenge measured after 6 hrs by plethysmometric method. The series is classed as functional.
For series [22], the system named is Mus musculus. Briefly: Antiinflammatory activity in carrageenan-induced Swiss mouse assessed as inhibition of paw edema at 30 mg/kg, po pretreated for 1 hr followed by carrageenan challenge measured after 1 hr by plethysmometric method. Type of series: functional.
Series [23] concerns Mus musculus. As to the kind of experiment: Antiinflammatory activity in carrageenan-induced Swiss mouse assessed as inhibition of paw edema at 30 mg/kg, po pretreated for 1 hr followed by carrageenan challenge measured after 5 hrs by plethysmometric method. Type of series: functional.
For series [24], the system named is Mus musculus. Briefly: Antiinflammatory activity in carrageenan-induced Swiss mouse assessed as inhibition of paw edema at 60 mg/kg, po pretreated for 1 hr followed by carrageenan challenge measured after 1 hr by plethysmometric method. The series is classed as functional.
Series [25] deals with T1, Prostaglandin G/H synthase 1 (Ovis aries, UniProt P05979).
T1 sequence (P05979 whole entry): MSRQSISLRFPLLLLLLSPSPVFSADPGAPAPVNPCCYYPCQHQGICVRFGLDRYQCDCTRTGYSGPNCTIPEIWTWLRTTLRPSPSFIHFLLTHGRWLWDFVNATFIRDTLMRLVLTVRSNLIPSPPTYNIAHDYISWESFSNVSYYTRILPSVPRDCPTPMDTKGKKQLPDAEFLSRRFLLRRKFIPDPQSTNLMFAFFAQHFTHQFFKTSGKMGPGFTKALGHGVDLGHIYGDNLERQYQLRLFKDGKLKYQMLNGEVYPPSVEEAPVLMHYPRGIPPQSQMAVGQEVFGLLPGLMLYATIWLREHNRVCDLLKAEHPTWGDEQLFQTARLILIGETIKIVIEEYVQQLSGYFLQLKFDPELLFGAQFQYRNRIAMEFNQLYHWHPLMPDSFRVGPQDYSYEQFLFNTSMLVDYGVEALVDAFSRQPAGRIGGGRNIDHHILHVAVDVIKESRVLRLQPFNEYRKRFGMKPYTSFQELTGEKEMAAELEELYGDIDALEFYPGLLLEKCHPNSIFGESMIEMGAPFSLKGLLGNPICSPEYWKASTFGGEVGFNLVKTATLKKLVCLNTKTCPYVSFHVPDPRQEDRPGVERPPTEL
Briefly: Inhibition of ovine COX-1 using arachidonic acid as substrate preincubated for 5 mins followed by substrate addition measured after 1 hr.

For series [26], the target named is T2, Prostaglandin G/H synthase 2 (Homo sapiens, UniProt P35354).
T2 sequence (P35354 whole entry): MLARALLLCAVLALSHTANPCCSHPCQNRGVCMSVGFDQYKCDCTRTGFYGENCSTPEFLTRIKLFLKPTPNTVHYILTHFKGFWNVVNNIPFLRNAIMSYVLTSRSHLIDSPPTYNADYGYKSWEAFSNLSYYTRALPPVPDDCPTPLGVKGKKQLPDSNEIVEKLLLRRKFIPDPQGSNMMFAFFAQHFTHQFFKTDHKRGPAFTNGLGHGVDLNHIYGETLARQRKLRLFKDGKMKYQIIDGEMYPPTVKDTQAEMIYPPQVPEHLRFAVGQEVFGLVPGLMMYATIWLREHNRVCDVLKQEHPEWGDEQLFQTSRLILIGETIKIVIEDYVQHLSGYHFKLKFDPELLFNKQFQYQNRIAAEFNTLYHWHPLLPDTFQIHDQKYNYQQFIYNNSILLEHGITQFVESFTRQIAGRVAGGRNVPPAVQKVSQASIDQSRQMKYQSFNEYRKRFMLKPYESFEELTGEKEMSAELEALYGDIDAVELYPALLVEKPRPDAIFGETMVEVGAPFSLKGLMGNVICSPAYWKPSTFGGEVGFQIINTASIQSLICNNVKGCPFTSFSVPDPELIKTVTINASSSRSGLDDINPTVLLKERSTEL
Briefly: Inhibition of recombinant N-terminal His6-tagged human COX-2 expressed in Baculovirus infected Sf21 cells using arachidonic acid as substrate preincubated for 5 mins followed by substrate addition measured after 1 hr. The series is classed as cell-based.

Series [27] in a line: Selectivity index, ratio of IC50 for ovine COX-1 to IC50 for recombinant N-terminal His6-tagged human COX-2. The procedure, abridged:
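COX-1 or COX-2 in 100 mM Tris-HCl pH 8.0 with hematin, compound (in DMSO, 1.5–100 μM) preincubated 5 min at room temperature; started with arachidonic acid plus TMPD, absorbance at 610 nm after 1 h; triplicate; IC50 calculated, selectivity index from COX-1 and COX-2 IC50s.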

Series [28] concerns Mus musculus. Briefly: Antiinflammatory activity in carrageenan-induced Swiss mouse assessed as inhibition of paw edema at 10 mg/kg, po pretreated for 1 hr followed by carrageenan challenge measured after 2 hrs by plethysmometric method. The series is classed as functional.
In series [29] the test system is Mus musculus. Briefly: Antiinflammatory activity in carrageenan-induced Swiss mouse assessed as inhibition of paw edema at 10 mg/kg, po pretreated for 1 hr followed by carrageenan challenge measured after 6 hrs by plethysmometric method. Type of series: functional.

The source made the active and inactive calls. No cut-off for these calls is given here.

For the molecule `Cc1cccc2c(/C=N/NC(=O)CC#N)c[nH]c12`, the inhibition at 50 µM in series [1] was determined as 52.2%. The molecule also registered a CC50 at 72 h in series [2] of 146 µM.
For `N#CCC(=O)N/N=C/c1c[nH]c2ccccc12`, the outcome in [3] and in series [7] was Active. The inhibition at 50 µM in series [1] worked out at 50.7%. Further, the CC50 at 72 h in series [2] came out at 150 µM. Also, the inhibition entry in series [4], in [8] and in [9] was “Active” each time. Further, the inhibition result in series [5] is “inactive”. Also, in series [6], the outcome was inactive. The Activity entry in series [10] was “Non-Toxic”; in series [11], “Non-Toxic”; in [12], 8.1 ×10⁶ /mm3; in series [13], 13.6 g/dL; in series [14], 42.5%; in series [15] it was 51.5 fL. Moreover, the Activity in series [16] is listed as 17.05 pg; in [17] it was 33.8%; in [18] it was 3.6 ×10³ /mm3; in series [19], “Non-Toxic”. In addition, the inhibition in vivo at 60 mg/kg in series [20] was 92.5%; in series [24] it was 74.3%. Also, the inhibition in vivo at 15 mg/kg in series [21] worked out at 67%. Also, the inhibition in vivo at 30 mg/kg in series [22] was determined as 88.9%; in [23], 100%. Moreover, the half-inhibitory concentration (IC50) in series [25] was 1.54 µM; in [26], 1.02 µM. Besides, the Ratio IC50 in series [27] worked out at 1.51.
On to `C[C@@H]1C[C@H]2[C@@H]3CCC4=CC(=O)C=C[C@]4(C)[C@@]3(F)[C@@H](O)C[C@]2(C)[C@@]1(O)C(=O)CO` [DEXAMETHASONE], for which the inhibition at 50 µM in series [1] turned out to be 74.6%.
For `COc1ccc2c(c1)c(CC(=O)O)c(C)n2C(=O)c1ccc(Cl)cc1` [INDOMETHACIN], the inhibition in vivo at 10 mg/kg in [28] was 72.4%; in series [29], 84.1%.
Take `N#CCC(=O)N/N=C/c1c[nH]c2c1ccc1ccccc12`: the inhibition at 50 µM in series [1] stood at 1.2%. The CC50 at 72 h in series [2] came out at 78.5 µM.
On the same counts, the results for `N#CCC(=O)N/N=C/c1c[nH]c2ccc(Cl)cc12` are 1.8% and 76.9 µM.
